The source of these data is ChEMBL document CHEMBL2331435, “Structure-activity relationship study of vitamin k derivatives yields highly potent neuroprotective agents” (J Med Chem, 2013).

Activity calls are given as the source filed them. The rule behind the calls is not given here. Bounds are passed on as bounds.

Data set [1] is described as follows: Therapeutic index, ratio of cytotoxic TC50 for mouse HT22 cells to neuroprotective PD50 for mouse HT22 cells. In kind it is cell-based, HT-22. Conditions: read-out: TI.
Data set [2] in a line: Neurotoxicity in mouse HT22 cells assessed as cell viability after 24 hrs by MTS assay. In kind it is toxicity, cell-based, HT-22. The note with it: read-out: TC50. Put shortly:
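HT22 cells were seeded at 5.0 × 10^3 per well, cultured overnight, and treated with a range of compound concentrations without glutamate for 24 h. MTS was added for 2 h and absorbance read at 490 nm. Viability was expressed as percent of untreated cells, and TC50 was fit from titration curves (7- or 12-point, n = 3–4).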
Background: Tetrazolium dyes change colour on reduction, which living cells bring about.

In data set [3] the test system is HT-22. Kind of data set: Neuroprotective activity in mouse HT22 cells assessed as prevention from glutamate-induced oxidative cell death by MTS assay. In kind it is functional. An outline of the steps: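 HT22 cells grown in high-glucose DMEM with 10% FBS and antibiotic-antimycotic at 37°C, 5% CO2. Seeded at 5.0 × 10^3 cells/well overnight, then given 10 mM glutamate (final) plus compound from DMSO stock. MTS added 24 h after treatment, 2 h at 37°C, A490 read. Viability taken as % of untreated cells. PC50 from 12-point titrations; experiments repeated at least four times.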

Data set [4] concerns Radical scavenging activity. Kind of data set: Antioxidant activity assessed as DPPH free radical scavenging activity at 20 uM. In kind it is functional. Put shortly: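 Test agents at 20 μM final, added to 100 μM DPPH in methanol; absorbance at 517 nm monitored immediately for 10 min. Trolox and ascorbic acid served as positive controls, and the rate of absorbance loss was taken as antioxidant potency.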
For orientation: The DPPH test is a chemical assay of radical scavenging.

In data set [5] the test system is HT-22. Kind of data set: Neuroprotective activity in mouse HT22 cells assessed as prevention from tBuOOH-induced oxidative cell death after 3 hrs by MTS assay. In kind it is functional, cell-based. An outline of the steps: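 HT22 cells were seeded at 5.0 × 10^3 per well and cultured overnight, then exposed to 50 μM t-BuOOH (final) plus compound for 3 h. Medium was removed, cells were washed with HBSS and returned to normal medium. MTS was added 24 h after initial treatment, absorbance was read at 490 nm after 2 h, and viability was expressed as percent of untreated cells.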

Regarding `O=C1C=C(NCc2ccccn2)C(=O)c2ccccc21`, in data set [1], the selectivity ratio came to 54. Moreover, the CC50 at 24 h in data set [2] was found to be 50 µM.
In the same order, the values of `O=C1C=C(NCCc2ccccc2)C(=O)c2ccccc21` are 171 and greater than 100 µM.
In the same order, the values of `COc1ccc(CNC2=CC(=O)c3ccccc3C2=O)cc1` are 877 and greater than 100 µM.
As to `O=C1C=C(NCc2cccc(C(F)(F)F)c2)C(=O)c2ccccc21`, the selectivity ratio in data set [1] was greater than 2220. Further, in the data set with HT-22 [3], the PD50 amounted to 45 nM. For the same compound, the CC50 at 24 h in data set [2] was greater than 100 µM.
With `O=C1C=CC(=O)c2ccccc21` [NAPHTHOQUINONE], the selectivity ratio in data set [1] is 12. For the same compound, the CC50 at 24 h in data set [2] was determined as 19 µM.
Take `CC1=CC(=O)c2ccccc2C1=O` [MENADIONE]: the selectivity ratio in data set [1] is 24. Besides, the PD50 in the data set on HT-22 [3] is listed as 797 nM. Also, the CC50 at 24 h in data set [2] came to 19 µM.
For the compound `CC1=C(N)C(=O)c2ccccc2C1=O`, the selectivity ratio in data set [1] came to 31. Also, the CC50 at 24 h in data set [2] was 54 µM.
With `CCCNC1=CC(=O)c2ccccc2C1=O`, the selectivity ratio in data set [1] is 91. Also, the CC50 at 24 h in data set [2] is 30 µM.
In the same order, the values of `O=C(O)C1=CC(=O)c2ccccc2C1=O` are 140 and greater than 100 µM.
For the compound `CC(C)NC1=CC(=O)c2ccccc2C1=O`, the selectivity ratio in data set [1] turned out to be 27. The CC50 at 24 h in data set [2] is 46 µM.
The matching figures for `O=C1C=C(NCc2cccnc2)C(=O)c2ccccc21`: 172 and 37 µM.
Turning to `O=C1C=C(NCc2ccncc2)C(=O)c2ccccc21`, the selectivity ratio in data set [1] was found to be 1110. Further, the PD50 in the data set on HT-22 [3] stood at 72 nM. Moreover, the CC50 at 24 h in data set [2] was determined as 80 µM.
In the same order, the values of `O=C1C=C(NCc2ccc(Cl)cc2)C(=O)c2ccccc21` are greater than 1700, 59 nM and greater than 100 µM.
In the same order, the values of `O=C1C=C(NCc2ccc(Cl)c(Cl)c2)C(=O)c2ccccc21` are greater than 2170, 46 nM and greater than 100 µM.
On to `O=C1C=C(O)C(=O)c2ccccc21` [LAWSONE], for which, in data set [1], the selectivity ratio turned out to be 100. In data set [2], the CC50 at 24 h is greater than 100 µM.
Consider `C#CCNC1=CC(=O)c2ccccc2C1=O`, for which, in data set [1], the selectivity ratio came to 442. In the data set with HT-22 [3], the PD50 was found to be 120 nM. In addition, in data set [2], the CC50 at 24 h is 53 µM.
In the same order, the values of `NC1=CC(=O)c2ccccc2C1=O` are 803, 61 nM and 49 µM.
On to `Cc1ccc(CNC2=CC(=O)c3ccccc3C2=O)cc1`, for which the selectivity ratio in data set [1] is greater than 1520. In the data set with HT-22 [3], the PD50 was 66 nM. Besides, the CC50 at 24 h in data set [2] was greater than 100 µM.
As for `O=C1C=C(Nc2ccccc2)C(=O)c2ccccc21`, in data set [1], the selectivity ratio was 109. Besides, the PD50 in the data set on HT-22 [3] came out at 64 nM. Also, the CC50 at 24 h in data set [2] turned out to be 7 µM.
The matching figures for `CN(C)C1=CC(=O)c2ccccc2C1=O`: greater than 407, 246 nM and greater than 100 µM.
On to `CC1=C(C)C(=O)c2ccccc2C1=O`, for which the selectivity ratio in data set [1] was found to be 254. In addition, in data set [2], the CC50 at 24 h worked out at 30 µM.
As to `O=C1O[C@H]([C@@H](O)CO)C(O)=C1O`, the result in data set [4] was Active.
Regarding `O=C1C=C(NC2CCCC2)C(=O)c2ccccc21`, in data set [1], the selectivity ratio was determined as 108. The CC50 at 24 h in data set [2] was 44 µM.
The matching figures for `CN(Cc1ccccc1)C1=CC(=O)c2ccccc2C1=O`: 781 and greater than 100 µM.
The matching figures for `CNC1=CC(=O)c2ccccc2C1=O`: 74 and greater than 100 µM.
The matching figures for `COC(=O)c1ccc(CNC2=CC(=O)c3ccccc3C2=O)cc1`: 431 and greater than 100 µM.
Take `COC1=C(OC)C(=O)C(C/C=C(\C)CC/C=C(\C)CC/C=C(\C)CC/C=C(\C)CC/C=C(\C)CC/C=C(\C)CC/C=C(\C)CC/C=C(\C)CC/C=C(\C)CCC=C(C)C)=C(C)C1=O`: the outcome with HT-22 [5] was inactive.
For `O=C1C=C(NCC2CCCCC2)C(=O)c2ccccc21`, the selectivity ratio in data set [1] was greater than 1850. Besides, the PD50 with HT-22 [3] stood at 54 nM. In addition, the CC50 at 24 h in data set [2] was greater than 100 µM.
As to `CCNC1=CC(=O)c2ccccc2C1=O`, the selectivity ratio in data set [1] stood at 106. Further, the CC50 at 24 h in data set [2] was determined as 81 µM.
